The record followed here is ChEMBL document CHEMBL1909610, “Synthesis and antioxidant activities of novel 4-Schiff base-7-benzyloxy-coumarin derivatives” (Bioorg Med Chem Lett, 2011).

Common to all, as to format: functional
The subject of test [1] is Radical scavenging activity. In words: Antioxidant activity assessed as DPPH free radical scavenging activity after 30 mins by spectrophotometric analysis. Summed up: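 Sample dissolved in DMF at several concentrations, added to 0.004% (w/v) DPPH in ethanol, incubated at 37 °C. Absorbance at 517 nm after 30 min. Percent scavenging computed against a control lacking scavenger; triplicate means; IC50 taken as concentration giving 50% radical scavenging.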
(The DPPH test is a chemical assay of radical scavenging.)

Test [2] in a line: Antioxidant activity assessed as superoxide anioin radical scavenging activity after 5 mins by spectrophotometric analysis. Summed up: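 Pyrogallol autoxidation at room temperature: 0.05 M Tris-HCl buffer, sample in DMF at various concentrations and 30 mM 1,2,3-trihydroxybenzene reacted 5 min. Stopped with 8.0 M HCl; absorbance at 320 nm against blank. Percent scavenging vs no-sample absorbance, triplicate; IC50 as concentration scavenging 50%.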

Test [3] in a line: Antioxidant activity assessed as hydroxyl radical scavenging activity after 1 hr by spectrophotometric analysis. An outline of the steps: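 Salicylate method: 20 mM sodium salicylate, 1.5 mM FeSO4, sample at various concentrations, then 6 mM H2O2 (stock levels), mixed and held in a 37 °C water bath 1 h. Absorbance at 510 nm against blank; percent scavenging vs no-sample absorbance; triplicate; ascorbic acid positive control; IC50 as 50% scavenging concentration.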

Test [4] in a line: Antioxidant activity assessed as ABTS radical scavenging activity after 3 mins by spectrophotometric analysis. An outline of the steps: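 ABTS radical cation generated from 2 mM ABTS stock in PBS pH 7.4 reacted with 70 mM K2S2O8 in the dark at room temperature for 15-16 h, then diluted with PBS to A734 0.700 ± 0.030. Sample solutions at various concentrations mixed with ABTS radical (0.1:1.9 ml). Absorbance read at ambient temperature after 3 min. Percent scavenging vs control without sample; triplicate; IC50 = concentration scavenging 50%.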

Structures are written as SMILES.

Regarding `O=c1cc(/C=N\Nc2ccc([N+](=O)[O-])cc2)c2c(OCc3ccccc3)cc(OCc3ccccc3)cc2o1`, the IC50 (as a rule, the point on the concentration scale where inhibition reaches its midpoint) in test [1] (read-out: IC50) was 1610 µM; in test [2] it was 419 µM; in test [3] (read-out: IC50) it was 97.9 µM; in test [4] (read-out: IC50) it was 15.5 µM.

As to `N/N=C\c1cc(=O)oc2cc(OCc3ccccc3)ccc12`, the IC50 was 1290 µM in test [1] (read-out: IC50), 131 µM in test [2], “Not Active” in test [3] and 9.74 µM in test [4] (read-out: IC50).

For `N/N=C\c1cc(=O)oc2cc(OCc3ccccc3)cc(OCc3ccccc3)c12`, the IC50 result was “Not Active” in test [1], 36.5 µM in test [2], above 2000 µM in test [3] (read-out: IC50) and 363 µM in test [4] (read-out: IC50).

In the case of `O=c1cc(/C=N\Nc2ccccc2)c2ccc(OCc3ccccc3)cc2o1`, the 50% inhibitory concentration (IC50) in test [1] (read-out: IC50) came out at 57.7 µM; in test [2], 416 µM; in test [3] (read-out: IC50), 455 µM; in test [4] (read-out: IC50) it was 13.2 µM.

As to `O=c1cc(/C=N\Nc2ccccc2)c2c(OCc3ccccc3)cc(OCc3ccccc3)cc2o1`, the IC50 is 76.4 µM in test [1] (read-out: IC50), 303 µM in test [2], 401 µM in test [3] (read-out: IC50) and 40.1 µM in test [4] (read-out: IC50).

As to `O=c1cc(/C=N\Nc2ccc([N+](=O)[O-])cc2)c2ccc(OCc3ccccc3)cc2o1`, the IC50 is 1350 µM in test [1] (read-out: IC50), above 2000 µM in test [2], above 2000 µM in test [3] (read-out: IC50) and 9.51 µM in test [4] (read-out: IC50).

As for `O=c1cc(/C=N\Nc2ccc([N+](=O)[O-])cc2[N+](=O)[O-])c2ccc(OCc3ccccc3)cc2o1`, the half-inhibitory concentration (IC50) in test [1] (read-out: IC50) amounted to 10.5 µM; in test [2], 181 µM; in test [3] (read-out: IC50) it was 1970 µM; in test [4] (read-out: IC50) it was 6.49 µM.

Turning to `O=c1cc(/C=N\Nc2ccc([N+](=O)[O-])cc2[N+](=O)[O-])c2c(OCc3ccccc3)cc(OCc3ccccc3)cc2o1`, the IC50 entry in test [1] was “Not Active”; in test [2], 292 µM; in test [3] (read-out: IC50), 734 µM; in test [4], “Not Active”.

On to `Nc1ccccc1/N=C\c1cc(=O)oc2cc(OCc3ccccc3)ccc12`, for which the half-maximal inhibitory concentration (IC50) was 857 µM in test [1] (read-out: IC50), 217 µM in test [2], 34.6 µM in test [3] (read-out: IC50) and 9.25 µM in test [4] (read-out: IC50).

As for `Nc1ccccc1/N=C\c1cc(=O)oc2cc(OCc3ccccc3)cc(OCc3ccccc3)c12`, the IC50 was 315 µM in test [1] (read-out: IC50), 258 µM in test [2], 624 µM in test [3] (read-out: IC50) and 7.53 µM in test [4] (read-out: IC50).

With `O=c1cc(/C=N\c2ccc(O)cc2)c2ccc(OCc3ccccc3)cc2o1`, the IC50 in test [1] (read-out: IC50) was determined as 36.6 µM; in test [2] it was 525 µM; in test [3] (read-out: IC50) it was 233 µM; in test [4] (read-out: IC50), 64.5 µM.

For the molecule `O=c1cc(/C=N\c2ccc(O)cc2)c2c(OCc3ccccc3)cc(OCc3ccccc3)cc2o1`, the IC50 came to 6.91 µM in test [1] (read-out: IC50), 249 µM in test [2], 107 µM in test [3] (read-out: IC50) and 3.57 µM in test [4] (read-out: IC50).

With `O=c1cc(/C=N\c2ccccc2O)c2ccc(OCc3ccccc3)cc2o1`, the IC50 in test [1] (read-out: IC50) was 33.3 µM; in test [2], 469 µM; in test [3], “Not Active”; in test [4] (read-out: IC50) it was 1.29 µM.

As to `O=c1cc(/C=N\c2ccccc2O)c2c(OCc3ccccc3)cc(OCc3ccccc3)cc2o1`, the IC50 stood at 16.2 µM in test [1] (read-out: IC50), 33.1 µM in test [2], 348 µM in test [3] (read-out: IC50) and 7.76 µM in test [4] (read-out: IC50).

Regarding `O=c1cc(/C=N\O)c2ccc(OCc3ccccc3)cc2o1`, the IC50 in test [1] (read-out: IC50) was 2410 µM; in test [2], above 2000 µM; in test [3] (read-out: IC50) it was above 2000 µM; in test [4] (read-out: IC50), 22.8 µM.

For `O=c1cc(/C=N\O)c2c(OCc3ccccc3)cc(OCc3ccccc3)cc2o1`, the IC50 entry in test [1] was “Not Active”; in test [2], above 2000 µM; in test [3], “Not Active”; in test [4] (read-out: IC50), 38.6 µM.

On to `O=c1cc(-c2nc3ccccc3[nH]2)c2ccc(OCc3ccccc3)cc2o1`, for which the 50% inhibitory concentration (IC50) result in test [1] is “Not Active”; in test [2], 146 µM; in test [3], “Not Active”; in test [4], “Not Active”.

With `O=C1O[C@H]([C@@H](O)CO)C(O)=C1O` [ASCORBIC ACID], the IC50 is 43.8 µM in test [1] (read-out: IC50), 15.6 µM in test [2], 73.8 µM in test [3] (read-out: IC50) and 12.8 µM in test [4] (read-out: IC50).

As for `Cc1cc(C(C)(C)C)c(O)c(C(C)(C)C)c1` [BUTYLATED HYDROXYTOLUENE], the 50% inhibitory concentration (IC50) in test [1] (read-out: IC50) is 65.8 µM; in test [2] it was 254 µM; in test [3] (read-out: IC50), above 2000 µM; in test [4] (read-out: IC50), 37 µM.
